Measurements from ChEMBL document CHEMBL4819068, “Novel potent bifunctional carboxylesterase inhibitors based on a polyfluoroalkyl-2-imino-1,3-dione scaffold” (Eur J Med Chem, 2021).
The source made the active and inactive calls. The rule behind the calls is not given here.

Experiments:
[1] = molecular target: T1, Liver carboxylesterase (Sus scrofa, UniProt Q29550); test: Inhibition of porcine liver carboxylesterase using 4-NPA as substrate preincubated for 10 mins followed by substrate addition by spectrophotometric analysis; format: tissue-based
T1 sequence (Q29550 whole entry): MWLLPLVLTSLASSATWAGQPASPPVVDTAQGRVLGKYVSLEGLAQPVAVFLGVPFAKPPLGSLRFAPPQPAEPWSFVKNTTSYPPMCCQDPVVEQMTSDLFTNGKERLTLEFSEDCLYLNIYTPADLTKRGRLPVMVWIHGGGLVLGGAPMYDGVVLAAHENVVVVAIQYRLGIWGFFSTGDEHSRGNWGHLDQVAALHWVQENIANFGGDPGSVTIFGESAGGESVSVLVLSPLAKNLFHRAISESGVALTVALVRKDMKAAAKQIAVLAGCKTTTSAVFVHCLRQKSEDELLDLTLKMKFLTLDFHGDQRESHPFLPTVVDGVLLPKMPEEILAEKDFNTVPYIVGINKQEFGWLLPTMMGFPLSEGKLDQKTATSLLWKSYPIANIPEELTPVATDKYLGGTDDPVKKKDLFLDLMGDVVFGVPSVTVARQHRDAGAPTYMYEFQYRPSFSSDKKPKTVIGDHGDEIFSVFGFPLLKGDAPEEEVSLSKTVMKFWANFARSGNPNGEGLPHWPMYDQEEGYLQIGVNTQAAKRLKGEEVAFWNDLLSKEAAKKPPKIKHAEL
Summary of the method: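 Porcine liver CES, 0.02 unit/mL, in 0.1 M K/Na phosphate pH 8.0, 25 °C; compound in DMSO (2% v/v final) preincubated 10 min, then 1 mM 4-nitrophenyl acetate; 4-nitrophenol read at 405 nm, enzyme-free blanks. Screening at 20 μM in three separate experiments; IC50 from eight concentrations between 10^-12 and 10^-4 M, residual activity relative to inhibitor-free control.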

[2] = molecular target: T2, Acetylcholinesterase (Homo sapiens, UniProt P22303); test: Inhibition of human erythrocyte AChE using acetylthiocholine iodide as substrate preincubated for 10 mins followed by substrate addition by Ellman's method
[3] = molecular target: Cholinesterase (Equus caballus, UniProt P81908); test: Inhibition of equine serum BuChE using […] as substrate preincubated for 10 mins followed by substrate addition by Ellman's method
[4] = Antioxidant activity assessed as trolox equivalent of ABTS radical cation scavenging activity incubated for 24 hrs by UV-Vis spectrophotometric analysis; format: functional
[5] = molecular target: T3, Liver carboxylesterase 1 (Homo sapiens, UniProt P23141); test: Inhibition of human recombinant CES1 expressed in baculovirus infected BTI insect cells using 4-NPA as substrate by spectrophotometric analysis
T3 sequence (P23141 whole entry): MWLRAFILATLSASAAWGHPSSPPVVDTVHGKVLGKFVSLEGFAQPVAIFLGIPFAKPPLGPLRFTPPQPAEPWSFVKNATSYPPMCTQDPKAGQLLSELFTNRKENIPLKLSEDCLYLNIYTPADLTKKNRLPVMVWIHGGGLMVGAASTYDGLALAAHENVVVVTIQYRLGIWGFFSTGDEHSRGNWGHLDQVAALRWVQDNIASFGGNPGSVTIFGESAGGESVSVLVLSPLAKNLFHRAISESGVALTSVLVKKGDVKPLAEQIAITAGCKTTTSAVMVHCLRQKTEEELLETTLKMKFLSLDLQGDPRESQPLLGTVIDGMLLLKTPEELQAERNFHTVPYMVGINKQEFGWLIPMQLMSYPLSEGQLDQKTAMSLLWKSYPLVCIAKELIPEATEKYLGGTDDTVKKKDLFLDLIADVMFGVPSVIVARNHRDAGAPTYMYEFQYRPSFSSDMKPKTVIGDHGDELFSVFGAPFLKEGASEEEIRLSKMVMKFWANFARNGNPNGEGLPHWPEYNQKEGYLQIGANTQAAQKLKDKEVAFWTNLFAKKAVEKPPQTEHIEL
Summary of the method: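 Recombinant hCES1 (baculovirus/BTI insect cells), 0.02 unit/mL, in 0.1 M K/Na phosphate pH 7.4, 25 °C; compound (DMSO, 2% v/v final) preincubated 10 min, then 1 mM 4-nitrophenyl acetate added; 4-nitrophenol release read at 405 nm against enzyme-free blank. IC50 from eight concentrations (10^-12–10^-4 M) relative to inhibitor-free control.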

[6] = Cytotoxicity against human FetMSC cells assessed as reduction in cell viability after 72 hrs by MTT assay; format: cell-based
Summary of the method: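 Human fetal MSC (bone-marrow fibroblast-like, nonimmortalized; ≤10–15 passages) grown in F12/DMEM with 10% FBS, 3 mM L-glutamine, penicillin/streptomycin. Seeded at 6×10^3 cells/well; after 24 h, medium replaced with compound at 100, 250, 500 μM for 72 h; controls 0.1% DMSO. MTT 0.5 mg/ml for 4 h, formazan dissolved in DMSO, read at 570 nm; control = 100%.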

[7] = Acute toxicity in ip dosed CD-1 mouse observed for 14 days; format: organism-based; settings: in vivo, time 14 day
Summary of the method: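 CD-1 mice given compound intraperitoneally in 2% (w/v) starch mucilage, three animals per dose group; lethality observed over 14 days; procedure based on OECD recommendations.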

[8] = molecular target: T2, Acetylcholinesterase; test: Inhibition of human erythrocyte AChE at 20 uM using acetylthiocholine iodide as substrate preincubated for 10 mins followed by substrate addition by Ellman's method relative to control
Summary of the method: (§1)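 Single-point screen at 20 μM in 0.1 M K/Na phosphate pH 7.5, 25 °C; 0.02 unit/mL enzyme, 1 mM ATCh (AChE) or BTCh (BChE), 0.33 mM DTNB; 2% DMSO final; 10 min preincubation then substrate; activity relative to inhibitor-free control; three separate experiments.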

[9] = Antioxidant activity assessed as decrease in ABTS radical cation scavenging activity incubated for 24 hrs by UV-Vis spectrophotometric analysis; format: functional
[10] = molecular target: Cholinesterase (Equus caballus) (UniProt P81908); test: Inhibition of equine serum BuChE at 20 uM using […] as substrate preincubated for 10 mins followed by substrate addition by Ellman's method relative to control; summary of the method: as §1
Sequence of Cholinesterase (Equus caballus) (P81908 whole entry): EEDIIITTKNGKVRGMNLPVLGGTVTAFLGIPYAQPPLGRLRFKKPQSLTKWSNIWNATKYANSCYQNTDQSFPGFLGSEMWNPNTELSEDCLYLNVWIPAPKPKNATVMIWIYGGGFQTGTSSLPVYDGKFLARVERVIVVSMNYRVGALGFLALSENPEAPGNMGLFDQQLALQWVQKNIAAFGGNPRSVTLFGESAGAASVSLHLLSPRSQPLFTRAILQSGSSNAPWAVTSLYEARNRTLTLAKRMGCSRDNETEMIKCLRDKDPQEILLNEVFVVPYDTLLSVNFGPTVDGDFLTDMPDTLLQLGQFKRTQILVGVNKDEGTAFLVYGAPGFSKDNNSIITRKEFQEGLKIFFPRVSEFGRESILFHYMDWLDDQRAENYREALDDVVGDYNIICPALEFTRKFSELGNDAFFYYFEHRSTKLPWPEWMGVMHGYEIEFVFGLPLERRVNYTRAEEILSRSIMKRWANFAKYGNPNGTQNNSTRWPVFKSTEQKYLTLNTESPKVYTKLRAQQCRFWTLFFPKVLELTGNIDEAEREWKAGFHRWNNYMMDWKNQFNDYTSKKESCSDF

Sequence of Cholinesterase (P81908 whole entry): as above
T2 sequence (P22303 whole entry): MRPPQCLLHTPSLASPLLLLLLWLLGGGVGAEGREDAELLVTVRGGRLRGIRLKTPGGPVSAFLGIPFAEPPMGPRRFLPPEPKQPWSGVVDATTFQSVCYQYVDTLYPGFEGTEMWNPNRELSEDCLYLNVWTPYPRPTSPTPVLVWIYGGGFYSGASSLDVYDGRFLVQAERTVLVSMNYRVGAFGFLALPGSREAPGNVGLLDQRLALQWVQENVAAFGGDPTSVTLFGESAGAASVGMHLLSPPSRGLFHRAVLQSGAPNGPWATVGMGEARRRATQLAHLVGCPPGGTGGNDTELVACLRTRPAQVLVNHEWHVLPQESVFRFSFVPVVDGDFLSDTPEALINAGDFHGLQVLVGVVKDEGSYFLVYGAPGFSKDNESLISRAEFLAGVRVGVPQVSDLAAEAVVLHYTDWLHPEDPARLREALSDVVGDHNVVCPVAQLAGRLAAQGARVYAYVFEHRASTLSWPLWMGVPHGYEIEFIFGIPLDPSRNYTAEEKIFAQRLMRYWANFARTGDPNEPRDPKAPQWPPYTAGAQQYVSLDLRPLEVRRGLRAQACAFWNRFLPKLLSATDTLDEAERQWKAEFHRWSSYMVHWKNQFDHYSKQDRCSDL

Compound | IC50 [1] [nM] | IC50 [2] [µM] | IC50 [3] [µM] | Activity [4] | IC50 [5] [nM] | IC50 [6] [µM] | LD50 at 336 h [7] [mg/kg] | inhibition [8] | IC50 [9] [µM] | inhibition [10]
CCOC(=O)/C(=N\Nc1ccccc1C(=O)OCC)C(=O)C(F)(F)F | 41.6 | 0.481 | 0.122 | 0.04 | – | – | – | – | – | –
COC(=O)/C(=N\Nc1ccccc1[N+](=O)[O-])C(=O)C(F)(F)F | 7.65 | 20.9 | 45.1 | 0.03 | 102 | > 500 | 300 | – | – | –
CCOC(=O)/C(=N\Nc1ccc(C)cc1)C(=O)C(F)(F)C(F)(F)F | 164 | – | 31.1 | 0.36 | 47.4 | – | – | 11.5% | 55.2 | –
COC(=O)/C(=N\Nc1ccc(OC)cc1)C(=O)C(F)(F)F | 46.7 | 30.3 | 49.6 | 0.97 | 21.3 | – | – | – | 22.5 | –
Oc1ccccc1O [CATECHOL] | – | – | – | 1.2 | – | – | – | – | 16.4 | –
CCOC(=O)/C(=N\Nc1ccc(C(=O)OCC)cc1)C(=O)C(F)(F)F | 47.1 | 3.79 | 19.6 | 0.1 | – | – | – | – | 193 | –
Cc1ccc(N/N=C(\C(=O)c2ccccc2)C(=O)C(F)(F)F)cc1 | 5540 | – | – | 1.7 | – | – | – | 9.1% | 12.8 | 19.4%
CCOC(=O)/C(=N\Nc1ccc(C)cc1)C(=O)C(F)(F)C(F)(F)C(F)(F)F | 102 | – | 42.1 | 0.3 | – | – | – | 23.6% | 62.3 | –
CCOC(=O)/C(=N\Nc1ccccc1[N+](=O)[O-])C(=O)C(F)(F)F | 4.95 | 0.759 | 8.06 | 0.04 | 24.1 | > 500 | 300 | – | – | –
O=[N+]([O-])c1ccc(OP(=O)(O)Oc2ccc([N+](=O)[O-])cc2)cc1 | – | – | – | – | – | – | – | inactive | – | inactive
COC(=O)/C(=N\Nc1ccc(OC)cc1)C(=O)C(F)(F)C(F)(F)C(F)(F)F | 103 | – | – | 0.4 | 111 | – | – | 7.1% | 50.3 | 21.2%
COC(=O)/C(=N\Nc1ccccc1)C(=O)C(F)(F)F | 55.5 | 20.1 | 14.5 | 0.78 | 11.5 | – | – | – | 26.6 | –
COC(=O)/C(=N\Nc1ccc(C)cc1)C(=O)C(F)F | 1570 | – | – | 0.38 | – | > 500 | – | 5.8% | 52.6 | 2.3%
CC(=O)/C(=N\Nc1ccc(C)cc1)C(=O)C(F)(F)F | 56600 | – | – | 1.33 | – | – | – | 11% | 15.6 | 13.4%
CCOC(=O)/C(=N\Nc1ccc(C)cc1)C(=O)C(F)F | 3230 | – | – | 0.37 | – | – | – | 18.2% | 53.3 | 12.4%
Cc1c(C)c2c(c(C)c1O)CCC(C)(C(=O)O)O2 (centres undefined) [TROLOX] | – | – | – | 1 | – | – | – | – | 20.4 | –
CCOC(=O)/C(=N\Nc1ccc(OC)cc1)C(=O)C(F)(F)F | 13.1 | 4.62 | – | 1 | 4.29 | – | – | – | 19.3 | 24.3%
O=C1O[C@H]([C@@H](O)CO)C(O)=C1O [ASCORBIC ACID] | – | – | – | 0.98 | – | – | – | – | 21.6 | –
CCOC(=O)/C(=N\Nc1ccc(C)cc1)C(=O)C(F)(F)C(F)(F)C(F)(F)C(F)(F)F | 89.3 | – | – | 0.26 | – | – | – | 17.2% | 66.6 | 4%
CCOC(=O)/C(=N\Nc1ccc(F)cc1)C(=O)C(F)(F)F | 7.16 | 2.67 | 11.3 | 0.6 | 22.3 | > 500 | – | – | 35.3 | –
